Assay outcomes deposited in PubChem by Broad Institute.
The list is not random: actives were taken first. Their share in the collection is about 3.1%.
F508del corr: correctors of CFTR F508del function in bronchial epithelial cells | CFBE cells, YFP halide quenching; stimulated with forskolin plus potentiator P3; % fluorescence drop versus neutral controls | activity (quench increase), % at 7.58 µM | actives 0.36% (n = 350,000) | AID 720511;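 active means mean added fluorescence quench of at least 8% versus neutral control, with both replicates also reaching 8%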;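 further: cells transiently co-express mutant CFTR-F508del with the halide-sensitive YFP; corrector assay measuring rescue of mutant channel to the surface after 24 h compound exposure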
S100A4 inh HTS: S100A4-myosin IIA interaction inhibition | actives 0.14% (n = 360,000) | inhibition, % at 10.7 µM | P26447 | S100A4/TAMRA-MyoIIA peptide fluorescence polarization;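 active means mean inhibition of at least 70% across replicates, with every replicate also reaching that level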
Target sequence (P26447 whole entry, looked up): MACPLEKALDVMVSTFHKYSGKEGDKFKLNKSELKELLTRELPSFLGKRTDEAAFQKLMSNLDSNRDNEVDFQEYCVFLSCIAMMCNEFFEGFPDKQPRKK
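Assay system: human S100A4 monomer with TAMRA-labelled myosin IIA peptide / Buffer or medium: Calcium-containing HEPES buffer, pH 7.2 / Reagent: TAMRA-labelled myosin IIA heavy-chain peptide probe, 5 nM / Compound: one dose per compound / Timing: polarization read 5 min after assay mix addition, stable 5–60 min / Benchmarks: neutral control DMSO, positive control TFP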
ERAP1 inh: ERAP1 (human) enzyme inhibition; inhibition, % at 10.7 µM; recombinant ERAP1, Leu-AMC fluorescence, 60 min; Q9NZ08; actives 0.15% (n = 340,000);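 active means mean replicate inhibition of at least 30%, or all replicates individually reaching that 30% level; inactive means mean below 30% and not every replicate reaching it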;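 further: 0% = neutral control wells and 100% = L-leucinethiol positive control wells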
Ecoli rRNA inh: inhibitors of bacterial rRNA selective over humanized ribosomes. actives 1.6% (n = 350,000). GFP signal change (wild-type ribosome), % (test concentration not listed). E. coli WT GFP vs humanized-ribosome RFP mutants, fluorescence, 24 h; active compounds read low; DMSO median 0, no signal -100;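 active means significant combined selectivity score with lowered wild-type GFP, culture density cut under 30%, mutant RFP and density less affected; inactive means any of these conditions unmet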
SIRT5 inh: blocks human SIRT5 desuccinylation of peptide; actives 1.1% (n = 330,000); AID 652115; inhibition, % at 15 µM; Purified SirT5, succinyl-peptide AMC, trypsin-coupled fluorescence; in the data active means inhibition above about 15%
Target sequence (Q9NXA8 whole entry, looked up): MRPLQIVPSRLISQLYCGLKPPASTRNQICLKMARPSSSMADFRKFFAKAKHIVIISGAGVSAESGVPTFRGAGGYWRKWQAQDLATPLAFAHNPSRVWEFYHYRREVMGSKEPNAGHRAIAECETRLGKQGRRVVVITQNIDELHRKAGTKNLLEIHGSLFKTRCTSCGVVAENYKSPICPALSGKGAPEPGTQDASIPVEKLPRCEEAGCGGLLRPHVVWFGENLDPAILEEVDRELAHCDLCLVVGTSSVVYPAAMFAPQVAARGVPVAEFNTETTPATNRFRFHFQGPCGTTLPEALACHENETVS
* = called active by the depositor; x = not tested or not shown.

SMILES	F508del corr	S100A4 inh HTS	ERAP1 inh	Ecoli rRNA inh	SIRT5 inh
Cc1ccc(S(=O)(=O)Nc2ccc3c(c2)CC(=O)N([C@H](C)CO)C[C@@H](C)[C@H](CN(C)CC2CCCCC2)O3)cc1	2	1	-1	-27	10
N[C@@H](Cc1cc(I)c(O)c(I)c1)C(=O)O	-2	-1	-1	-12	33*
O=C(O)CCC(=O)NCc1c(Cl)cccc1Sc1ccc(Cl)cc1	x	-1	-3	-25*	2
O=C(C[n+]1cc(-c2ccccc2)n2c1CCCCC2)c1ccc(Cl)cc1	-3	-2	0	-40*	-2
Cc1ccc(S(=O)(=O)Nc2ccc3c(c2)C(=O)N([C@@H](C)CO)C[C@@H](C)[C@H](CN(C)S(=O)(=O)c2cn(C)cn2)O3)cc1	-2	4	1	1	-14
OC[C@@H]1[C@@H](c2ccccc2)C2(CN(CCC(F)(F)F)C2)N1Cc1cccnc1	3	2	-2	4	-3
O=C1c2ccccc2C(c2nnnn2Cc2ccccc2)N1CCc1ccccc1F (stereo not given)	0	1	x	-21*	1
Cc1ccc(S(=O)(=O)N(C)C)cc1NC(=O)Nc1ccccc1F	5	-1	-1	6	-4
COc1ccc(C(=O)c2ccc(N(C)C)cc2)c(OC)c1	11*	8	3	-8	6
O=C(C[C@H]1CC[C@@H]2[C@H](COC[C@@H](O)CN2C(=O)c2cnccn2)O1)NCc1ccccc1	-1	3	3	3	1
COc1ccc(S(=O)(=O)Nc2ccc3c(c2)C(=O)N([C@@H](C)CO)C[C@@H](C)[C@@H](CN(C)S(=O)(=O)c2ccc(C)cc2)OCCCC[C@@H](C)O3)cc1	1	-12	1	0	6
C[C@H](CO)N1C[C@H](C)[C@@H](CN(C)S(=O)(=O)c2ccc(F)cc2)OCCCC[C@H](C)Oc2ccc(NS(=O)(=O)c3ccccc3)cc2C1=O	3	-4	3	-1	14
CC(C)NC(=O)N1[C@H](CO)[C@@H]2c3ccccc3N(C(=O)c3ccncc3)C[C@@H]21	-2	13	5	6	6
C[C@@H]1CN([C@H](C)CO)C(=O)c2c(c3ccccc3n2C)-c2ccccc2CO[C@@H]1CN(C)C(=O)c1ccccc1	-2	6	-4	0	-4
S=C(NCc1cccnc1)Nc1ccc(Oc2ccc(Cl)cc2)cc1	-3	-7	-3	-26*	-2
Cc1ccc(S(=O)(=O)Nc2ccc3c(c2)CC(=O)N([C@H](C)CO)C[C@H](C)[C@H](CN(C)C(=O)Nc2ccccc2)O3)cc1	2	-1	8	-1	0
O=C(O)CN1C(=O)/C(=C\c2ccccc2OCc2ccc(Cl)cc2Cl)SC1=S	3	3	8	-52	1
Cc1ccc(S(=O)(=O)N2CCOC2CNC(=O)C(=O)NCCc2c[nH]c3ccccc23)cc1 (stereo not given)	0	-5	-3	-22	4
Nc1ncncc1-c1ccc(Cl)cc1	0	9	-4	-22*	x
O=C(NC1CCCC1)N[C@H]1CC[C@@H](CC(=O)N2CCOCC2)O[C@@H]1CO	2	4	-2	2	2
CC[C@H]1OC(=O)[C@H](C)[C@@H](O[C@H]2C[C@@](C)(OC)[C@@H](O)[C@H](C)O2)[C@H](C)[C@@H](O[C@@H]2O[C@H](C)C[C@H](N(C)C)[C@H]2O)[C@](C)(O)C[C@@H](C)C(=O)[C@H](C)[C@@H](O)[C@]1(C)O	9.0*	7	-4	x	15
CNC(=O)c1ccsc1NC(=O)c1ccc(Cl)s1	-1	-8	3	-28*	-6
C[C@@H]1CN([C@@H](C)CO)C(=O)c2cc(C#CC3(O)CCCC3)cnc2O[C@H]1CN(C)C(=O)Cc1ccncc1	-4	-30	-7	-3	2
CCCCC1(C2CCCC2)NC(=O)NC1=O (stereo not given)	12*	35	1	8	-6
COc1ccccc1C(=O)N(Cc1ccccc1)c1ccc(C)cc1	-3	-2	-2	-16	-1
SMILES	F508del corr	S100A4 inh HTS	ERAP1 inh	Ecoli rRNA inh	SIRT5 inh
CO[C@H]1CN(C)C(=O)c2ccc(NC(C)=O)cc2OC[C@H](C)N(Cc2cc(F)ccc2F)C[C@@H]1C	-3	3	-2	-2	3
Cc1nc(Sc2ccccc2)c(C#N)c(C)c1[N+](=O)[O-]	-2	-4	4	-35*	-3
CC(=O)N(C)c1cc([N+](=O)[O-])ccc1OCc1ccccc1	2	-2	7	-15	2
Cn1c(=O)c(-c2cc(=O)[nH][nH]2)c(O)c2ccccc21	-1	0	0	-34*	3
COC(=O)C1=CN(c2ccc(OC)cc2OC)C(N)=C(C#N)C1c1ccccc1F (stereo not given)	9.8*	-6	x	2	0
c1ccc2c(c1)C1=NCCN1c1ccccc1-2	11*	-1	1	-23	-11
COc1ccc(NC(=O)C(CC(=O)O)Cc2ccc(Cl)cc2)cc1 (stereo not given)	8.9*	1	-1	11	-3
O=C(C1CCOCC1)N1C[C@H]2[C@@H](c3ccccc31)[C@@H](CO)N2C(=O)Nc1cccc(F)c1	0	-1	1	3	0
C[C@@H]1CN([C@H](C)CO)C(=O)CCCn2cc(nn2)CO[C@H]1CN(C)Cc1cccc(C(=O)O)c1	0	0	-4	0	-2
Cc1noc(C)c1NC(=O)Nc1ccc2c(c1)C(=O)N([C@H](C)CO)C[C@@H](C)[C@@H](CN(C)Cc1ccncc1)O2	2	6	1	1	-2
S=c1[nH]nc2nnc3ccccc3n12	-1	6	x	-32*	-1
CN1CCN(C(=O)/C(=C/c2ccc([N+](=O)[O-])cc2)NC(=O)c2ccccc2)CC1	0	6	2	-2	1
O=C(NC1CCCC1)N[C@H]1CC[C@@H](CC(=O)N2CCOCC2)O[C@H]1CO	0	15	-2	2	4
Cc1cccc(C)c1NC(=O)CN(Cc1ccccc1)Cc1ccccc1	4	-3	2	9	34*
Cc1cccc(S(=O)(=O)NC(=O)C2(C)CCN2C(=O)c2ccccc2CCc2ccccc2)c1 (stereo not given)	3	1	1	-50*	x
Cc1ccc(C)c(NC(=S)NC(C)C(c2ccccc2)N2CCN(C)CC2)c1 (stereo not given)	0	5	-2	7	-1
